Laboratory results: ChEMBL document CHEMBL4414600, “Discovery of a Furanopyrimidine-Based Epidermal Growth Factor Receptor Inhibitor (DBPR112) as a Clinical Candidate for the Treatment of Non-Small Cell Lung Cancer” (J Med Chem, 2019)

Tests used:
[1] = Tmax in rat at 23.6 mg/kg, po; format: ADME, organism-based; conditions: in vivo
Procedure, shortened: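 Rat pharmacokinetics: single IV injection at 5 mg/kg or oral dosing at 20 mg/kg (23.6 mg/kg oral for one compound). Plasma parameters t1/2, CL, Vss, AUC(0-inf), Cmax, Tmax and oral bioavailability F were derived from the concentration–time profiles.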

[2] = target: Receptor tyrosine-protein kinase erbB-2 (Homo sapiens) (UniProt P04626); assay: Binding affinity to wild-type human partial length ERBB2 (K646 to V1225 residues) expressed in mammalian expression system assessed as residual binding level at 10000 nM by Kinomescan method relative to control
Sequence of Receptor tyrosine-protein kinase erbB-2 (Homo sapiens) (P04626 whole entry, the tested form may be a part): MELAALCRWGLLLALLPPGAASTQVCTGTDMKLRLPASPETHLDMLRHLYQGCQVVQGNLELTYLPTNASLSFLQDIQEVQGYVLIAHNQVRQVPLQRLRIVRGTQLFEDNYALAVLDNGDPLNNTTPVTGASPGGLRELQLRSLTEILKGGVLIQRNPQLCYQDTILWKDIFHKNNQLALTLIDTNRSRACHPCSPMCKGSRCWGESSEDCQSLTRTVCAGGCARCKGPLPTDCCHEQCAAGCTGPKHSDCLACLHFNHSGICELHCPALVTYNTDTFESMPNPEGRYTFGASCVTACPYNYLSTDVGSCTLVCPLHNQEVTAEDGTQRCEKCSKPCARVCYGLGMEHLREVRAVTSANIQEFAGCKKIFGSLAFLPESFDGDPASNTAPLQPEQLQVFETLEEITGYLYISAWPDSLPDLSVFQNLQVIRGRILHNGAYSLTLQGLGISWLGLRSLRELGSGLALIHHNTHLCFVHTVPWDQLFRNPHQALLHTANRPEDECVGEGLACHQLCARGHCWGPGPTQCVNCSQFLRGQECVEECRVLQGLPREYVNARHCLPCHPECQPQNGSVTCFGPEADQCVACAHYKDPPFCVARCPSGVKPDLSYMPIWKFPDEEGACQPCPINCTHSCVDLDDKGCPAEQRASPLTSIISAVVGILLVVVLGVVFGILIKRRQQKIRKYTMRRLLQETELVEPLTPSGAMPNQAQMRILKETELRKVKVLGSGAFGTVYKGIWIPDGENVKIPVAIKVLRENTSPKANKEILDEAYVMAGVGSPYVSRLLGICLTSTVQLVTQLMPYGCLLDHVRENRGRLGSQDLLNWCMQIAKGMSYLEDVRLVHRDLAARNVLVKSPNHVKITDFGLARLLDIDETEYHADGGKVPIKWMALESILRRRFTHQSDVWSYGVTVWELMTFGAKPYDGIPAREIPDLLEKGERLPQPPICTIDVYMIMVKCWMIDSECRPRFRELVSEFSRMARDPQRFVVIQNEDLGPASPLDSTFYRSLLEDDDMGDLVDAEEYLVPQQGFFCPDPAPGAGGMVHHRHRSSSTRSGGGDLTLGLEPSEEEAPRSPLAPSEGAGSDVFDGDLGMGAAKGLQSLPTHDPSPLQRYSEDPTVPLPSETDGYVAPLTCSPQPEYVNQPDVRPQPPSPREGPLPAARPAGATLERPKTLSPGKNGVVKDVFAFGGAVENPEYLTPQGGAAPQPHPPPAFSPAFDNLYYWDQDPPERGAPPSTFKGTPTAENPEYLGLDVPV
Procedure, shortened: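 KINOMEscan competition-binding profiling at a single concentration of 10,000 nM across a panel that included 395 non-mutant kinases. Binding is read out as percent of control. Kinases with less than 10% of control were counted as hits for the S(10) selectivity score, which is the number of non-mutant hits divided by the number of non-mutant kinases tested.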

Work on `CN(C)C/C=C/C(=O)Nc1cccc(-c2c(-c3ccccc3)oc3ncnc(N[C@H](CO)c4ccccc4)c23)c1` yielded a Tmax [1] of 3.3 h and an Activity [2] of 0%.
